# ChEMBL document CHEMBL4024769, “Synthesis and Investigation of Photophysical and Biological Properties of Novel S-Containing Bacteriopurpurinimides” (J Med Chem, 2017)
# Calls of active or inactive are those of the source. No cut-off for these calls is given here.
# Key:
# [1] = Drug distribution in mouse S37 cell cytoplasmic vesicles at 1 uM for 4 hrs by laser scanning confocal microscopic analysis; type: ADME
# Procedure, shortened: (§1)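 Mouse sarcoma S37 cells exposed to 1 μM photosensitizer for 4 h, then imaged by laser scanning confocal microscopy with a 63×/1.46 oil objective. Excitation 543 nm at 10 μW; emission collected above 655 nm on an APD detector. Intracellular localization judged against transmitted-light images.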
# [2] = Drug uptake in skin tumor of F1 mouse implanted with mouse S37 cells assessed as normalized fluorescence at 2.5 mg/kg, iv measured up to 24 hrs in presence of He-Ne laser radiation by local fluorescence spectroscopic analysis; type: ADME, organism-based; conditions: in vivo
# Procedure, shortened: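 S37 sarcoma-bearing immunocompetent F1 mice (18−22 g) given PS 2.5 mg/kg iv. Animals sacrificed at 0.25, 0.5, 2, 4 and 24 h, with three animals per time point. Skin, tumor and organ samples were read ex vivo by contact local fluorescence spectroscopy under He−Ne 632.8 nm excitation. Integrated 640−900 nm emission was normalized to the backscattered laser signal to give FN.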
# [3] = Drug uptake in kidney tumor of F1 mouse implanted with mouse S37 cells assessed as normalized fluorescence at 2.5 mg/kg, iv measured up to 24 hrs post injection in presence of He-Ne laser radiation by local fluorescence spectroscopic analysis; type: ADME, organism-based; conditions: in vivo
# Procedure, shortened: (§2)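 Single iv dose of 2.5 mg/kg given to F1 mice bearing S37 sarcoma. Skin, muscle, liver, kidney, spleen and tumor taken from three animals each at 0.25, 0.5, 2, 4 and 24 h and read ex vivo by contact local fluorescence spectroscopy. He–Ne 632.8 nm excitation; 640–900 nm integral normalized to backscattered laser signal (FN).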
# [4] = Drug distribution in mouse S37 cell cytoplasm at 1 uM for 4 hrs by laser scanning confocal microscopic analysis; type: ADME; procedure, shortened: as §1
# [5] = Phototoxicity against mouse S37 cells implanted in F1 mouse assessed as tumor growth inhibition at 2.5 mg/kg, iv preincubated for 30 mins with subsequent 150 J/cm2 irradiation measured on day 20 post irradiation relative to control; type: functional; conditions: S37, light or radiation study, read-out: TGI
# Procedure, shortened: (§3)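 S37 sarcoma mice treated on day 7 of tumor growth with compound iv; tumors 140–160 mm3 beforehand, droperidol 0.25 mg ip as anesthetic. LED irradiation at 800 ± 21 nm, 100 mW/cm2, 150 J/cm2, given 15 or 30 min after dosing. Controls got iv 0.9% NaCl. Volume = d1×d2×d3×0.52; TGI = […]×100%.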
# [6] = test system: Mus musculus; experiment: Toxicity in F1 mouse implanted with mouse S37 cells at 2.5 mg/kg, iv preincubated for 15 to 30 mins with subsequent 150 J/cm2 irradiation measured up to 16 days post irradiation; type: organism-based; conditions: in vivo, 384 h
# Procedure, shortened: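 F1 mice bearing S37 sarcoma (140−160 mm3) were treated on day 7 of tumour growth with 2.5 or 5.0 mg/kg iv; controls received iv 0.9% NaCl. Animals were anaesthetised with droperidol 0.25 mg/animal ip. LED irradiation (800 ± 21 nm, 100 mW/cm2, 150 J/cm2) followed 15 or 30 min after dosing. Tumour volume was calculated as d1×d2×d3×0.52, with TGI computed versus controls. Tumour-free animals were followed for 90 d.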
# [7] = Drug uptake in liver tumor of F1 mouse implanted with mouse S37 cells assessed as normalized fluorescence at 2.5 mg/kg, iv measured up to 24 hrs post injection in presence of He-Ne laser radiation by local fluorescence spectroscopic analysis; type: ADME, organism-based; conditions: in vivo; procedure, shortened: as §2
# [8] = Drug distribution in mouse S37 cell nuclear membrane at 1 uM for 4 hrs by laser scanning confocal microscopic analysis; type: ADME; procedure, shortened: as §1
# [9] = Drug distribution in mouse S37 cell cytoplasmic vesicles at 1 uM for 4 hrs by microspectroscopy; type: ADME
# [10] = Phototoxicity against mouse S37 cells implanted in F1 mouse assessed as tumor growth inhibition at 2.5 mg/kg, iv preincubated for 30 mins with subsequent 150 J/cm2 irradiation measured on day 8 post irradiation relative to control; type: functional; conditions: S37, light or radiation study, read-out: TGI; procedure, shortened: as §3
# [11] = Dark toxicity against mouse S37 cells assessed as cell growth inhibition up to 15 uM after 24 hrs by MTT assay; type: cell-based; conditions: s37, 24 h
# Procedure, shortened: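 S37 mouse sarcoma cells in DMEM with 2 mM L-glutamine and 10% FBS, 37 °C, 5% CO2. Compound added 24 h after plating and kept without irradiation for 24 h in the dark. Survival scored visually and by MTT colorimetry.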
# [12] = Drug uptake in tumor of F1 mouse implanted with mouse S37 cells at 2.5 mg/kg, iv measured after 24 hrs in presence of He-Ne laser radiation by local fluorescence spectroscopic analysis; type: ADME, organism-based, Neoplasm; conditions: in vivo; procedure, shortened: as §2
# [13] = Drug uptake in spleen tumor of F1 mouse implanted with mouse S37 cells assessed as normalized fluorescence at 2.5 mg/kg, iv measured up to 24 hrs post injection in presence of He-Ne laser radiation by local fluorescence spectroscopic analysis; type: ADME, organism-based; conditions: in vivo; procedure, shortened: as §2
# [14] = Phototoxicity against mouse S37 cells implanted in F1 mouse assessed as tumor growth inhibition at 2.5 mg/kg, iv preincubated for 30 mins with subsequent 150 J/cm2 irradiation measured on day 15 post irradiation relative to control; type: functional; conditions: S37, light or radiation study, read-out: TGI; procedure, shortened: as §3
# [15] = Phototoxicity against rat Sarcoma M1 cells implanted in rat assessed as apoptotic index at 2.5 mg/kg, ip administered as single dose on day 11 after inoculation followed by 300 J/cm2 irradiation after 2.5 to 3 hrs measured on day 3 post photodynamic therapy (reference value: 0.31 +/- 0.02%); type: functional
# Procedure, shortened: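 Rats with M1 sarcoma implanted subcutaneously in the left thigh were randomized on day 10, 25 per group. Single ip dose of 2.5 mg/kg on day 11; laser irradiation 2.5–3 h later at 810 nm, 0.51 W/cm2, 300 J/cm2, 10 min over a 1.5 cm field. Five rats sampled per time point for H&E histology, PCNA immunohistochemistry (1:200) and tumor volume. Untreated controls; Student's test, p < 0.05.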
# [16] = test system: Sarcoma M1; experiment: Phototoxicity against rat Sarcoma M1 cells implanted in rat assessed as damage to tumor nodes at 2.5 mg/kg, ip administered as single dose on day 11 post inoculation followed by 300 J/cm2 irradiation after 2.5 to 3 hrs measured on day 2 post photodynamic therapy by hematoxylin and eosin staining based assay; type: functional, organism-based
# [17] = Phototoxicity against mouse S37 cells implanted in F1 mouse assessed as tumor growth inhibition at 2.5 mg/kg, iv preincubated for 30 mins with subsequent 150 J/cm2 irradiation measured on day 11 post irradiation relative to control; type: functional; conditions: S37, light or radiation study, read-out: TGI; procedure, shortened: as §3
# [18] = Drug uptake in tumor of F1 mouse implanted with mouse S37 cells at 2.5 mg/kg, iv measured after 2 hrs in presence of He-Ne laser radiation by local fluorescence spectroscopic analysis; type: ADME, organism-based, Neoplasm; conditions: in vivo; procedure, shortened: as §2
# [19] = Drug distribution in mouse S37 cell membrane at 1 uM for 4 hrs by laser scanning confocal microscopic analysis; type: ADME, cell-based; procedure, shortened: as §1
# [20] = Phototoxicity against mouse S37 cells implanted in F1 mouse assessed as tumor growth inhibition at 2.5 mg/kg, iv preincubated for 30 mins with subsequent 150 J/cm2 irradiation measured on day 18 post irradiation relative to control; type: functional; conditions: S37, light or radiation study, read-out: TGI; procedure, shortened: as §3
# [21] = Pro-oxidant activity in 1% cremophor EL or rose Bengal assessed as singlet oxygen radical generation by measuring photo-induced fading of 4-nitroso-N,N-dimethylaniline at 6.1 uM in presence of laser radiation and histidine measured every 5 to 10 mins in presence of singlet oxygen quencher NaN3 by absorption spectroscopy; type: functional
Compound,Drug uptake [1],Flu intensity [2] [RU],Drug uptake [3],Drug uptake [4],inhibition in vivo at 2.5 mg/kg [5] [%],Activity [6],Drug uptake [7],Drug uptake [8],Drug uptake [9],inhibition in vivo at 2.5 mg/kg [10] [%],Activity [11],Drug uptake [12],Drug uptake [13],inhibition in vivo at 2.5 mg/kg [14] [%],inhibition in vivo at 2.5 mg/kg [17] [%],Drug uptake [18],Drug uptake [19],inhibition in vivo at 2.5 mg/kg [20] [%],also measured
CCCO/N=C(\C)c1c(C)c2cc3nc(c4c5[nH]c(cc6nc(cc1[nH]2)[C@@H](C)[C@@H]6CC)c(C)c5C(=O)N(OCCC)C4=O)[C@H](CCC(=O)NCCSSCCNC(=O)CC[C@@H]1c2nc(cc4[nH]c(cc5nc(cc6[nH]c7c2C(=O)N(OCCC)C(=O)c7c6C)[C@H](CC)[C@H]5C)c(/C(C)=N/OCCC)c4C)[C@H]1C)[C@H]3C,Active,2,Active,Not Active,75.5,Non-Toxic,Active,Not Active,Active,100,Non-Toxic,Not Active,Active,93.9,97.4,Active,Not Active,88,Activity [15]: 0.43%; Activity [16]: Active
CCCO/N=C(\C)c1c(C)c2cc3nc(c4c5[nH]c(cc6nc(cc1[nH]2)[C@H](C)[C@H]6CC)c(C)c5C(=O)N(OCCC)C4=O)[C@@H](CCC(=O)OC)[C@@H]3C,Active,2,Active,Not Active,65.9,Non-Toxic,Active,Not Active,Active,100,Non-Toxic,Not Active,Active,81.5,88.6,Active,Not Active,77.1,Activity [21]: inactive
